38 molecules from ChEMBL document CHEMBL4145611, “Discovery of Marinoquinolines as Potent and Fast-Acting Plasmodium falciparum Inhibitors with in Vivo Activity” (J Med Chem, 2018) can be followed below.

Data set [1] has as its system Plasmodium falciparum. In words: Antiplasmodial activity against chloroquine-sensitive blood parasite forms of Plasmodium falciparum 3D7 infected in RBC by SYBR green assay. Format: functional, organism-based. The conditions noted are these: 3D7, Erythrocyte. A digest of the protocol: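 3D7 blood-stage cultures, sorbitol-synchronized twice beforehand, used at 5-10% parasitemia with >80% rings, diluted to 0.5% parasitemia and 2% hematocrit with graded compound (0.05% DMSO), triplicate; artesunate and chloroquine controls. SYBR green I lysis-buffer fluorescence at 485/535 nm; IC50 from curve fit relative to drug-free medium.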

The test system of another data set is HepG2. In words: Cytotoxicity against human HepG2 cells assessed as reduction in cell viability after 24 hrs by MTT assay. It is filed as cell-based. The conditions noted are these: HepG2, 24 h. A digest of the protocol: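 HepG2 cells in RPMI-1640 with 10% heat-inactivated serum, seeded 5×10^3 per well, allowed to adhere 18 h at 37 °C, then exposed to compound (400–6.2 µM) for 24 h at 37 °C, 5% CO2. MTT (5 mg/mL) for 3 h, formazan dissolved in DMSO, absorbance 570 nm with 630 nm background; viability as percent of untreated control.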

Data set [2] is described as follows: Therapeutic index, ratio of EC50 for human HepG2 cells to IC50 for chloroquine-sensitive blood parasite forms of Plasmodium falciparum 3D7. Format: toxicity. The conditions noted are these: read-out: TI.
The subject of data set [3] is Plasmodium falciparum. In words: Plasmodicidal activity against Plasmodium falciparum 3D7A infected in erythrocytes assessed as parasite survival at 10 times IC50 pre-incubated for 24 hrs followed by compound washout and measured after 24 hrs by […] incorporation assay (reference value: 100%). Format: functional.
Data set [4] relates to Plasmodium falciparum. In words: Plasmodicidal activity against Plasmodium falciparum 3D7A infected in erythrocytes assessed as parasite survival at 10 times IC50 pre-incubated for 48 hrs followed by compound washout and measured after 24 hrs by […] incorporation assay (reference value: 100%). It is filed as functional.

SMILES strings stand for the structures.

Regarding `COc1ccc2c(c1)nc(-c1ccc(NC(C)=O)cc1)c1[nH]ccc12`, the IC50 in the data set on Plasmodium falciparum [1] (read-out: IC50) and with Plasmodium falciparum [1] (read-out: pIC50 (converted)) was over 10 µM throughout.
Regarding `COc1ccc2c(c1)nc(-c1ccc(N)cc1)c1[nH]ccc12`, the IC50 with Plasmodium falciparum [1] (read-out: IC50) worked out at 1.3 µM. In addition, the EC50 in the data set with HepG2 was over 750 µM. In data set [2], the selectivity ratio was over 576.
In the same order, the values of `Nc1ccc(-c2nc3ccccc3c3cc[nH]c23)cc1` are 7.7 µM, 41 µM and 5.
On to `Brc1ccc2c(-c3nc4ccccc4c4cc[nH]c34)c[nH]c2c1`, for which, in the data set on Plasmodium falciparum [1] (read-out: IC50), the IC50 amounted to 6.2 µM. The EC50 in the data set with HepG2 amounted to 42 µM. The selectivity ratio in data set [2] stood at 7.
Regarding `Brc1ccc(-c2nc3ccccc3c3cc[nH]c23)cc1`, the IC50 with Plasmodium falciparum [1] (read-out: IC50) is over 10 µM.
Still for that read-out and setting: as for `CCc1nc2cc(OC)ccc2c2cc[nH]c12`, the figure is over 10 µM.
For `COc1cc(-c2nc3ccccc3c3cc[nH]c23)cc(OC)c1OC`, the IC50 with Plasmodium falciparum [1] (read-out: IC50) was found to be 9.2 µM. Further, in the data set on HepG2, the EC50 was determined as 99 µM. Moreover, in data set [2], the selectivity ratio came to 11.
The corresponding values for `Clc1ccc(-c2nc3ccccc3c3cc[nH]c23)cc1` are 10.5 µM, over 250 µM and over 24.
`Brc1c[nH]c2c(-c3c[nH]c4ccccc34)nc3ccccc3c12`: the IC50 in the data set on Plasmodium falciparum [1] (read-out: IC50) is over 10 µM.
As to `c1ccc2[nH]c(-c3nc4ccccc4c4cc[nH]c34)cc2c1`, the IC50 in the data set with Plasmodium falciparum [1] (read-out: IC50) stood at 4.8 µM. For the same molecule, in the data set on HepG2, the EC50 amounted to 746 µM. For the same molecule, in data set [2], the selectivity ratio was 155.
`O=C1C(O)=C([C@H]2CC[C@H](c3ccc(Cl)cc3)CC2)C(=O)c2ccccc21` [ATOVAQUONE]: the results for the Survival in the data set on Plasmodium falciparum [3] and in the data set with Plasmodium falciparum [4] were 68% and 40%, respectively.
For `COc1ccc2c(c1)nc(-c1ccc([N+](=O)[O-])cc1)c1[nH]ccc12`, the IC50 in the data set on Plasmodium falciparum [1] (read-out: IC50) is 1.9 µM. In the data set with HepG2, the EC50 is 144 µM. For the same molecule, in data set [2], the selectivity ratio turned out to be 76.
The corresponding values for `CCc1nc2ccccc2c2cc[nH]c12` are 7.3 µM, 151 µM and 21.
Consider `COc1ccc2c(c1)nc(-c1ccc(C(=O)O)cc1)c1[nH]ccc12`, for which the IC50 in the data set on Plasmodium falciparum [1] (read-out: IC50) was over 10 µM.
Regarding `c1ccc(-c2nc3ccccc3c3cc[nH]c23)cc1`, in the data set with Plasmodium falciparum [1] (read-out: IC50), the IC50 was determined as 9.9 µM. The EC50 in the data set with HepG2 was over 750 µM. Further, the selectivity ratio in data set [2] was over 75.
Take `COC(=O)c1ccc(-c2nc3ccccc3c3cc[nH]c23)cc1`: the IC50 was 4 µM with Plasmodium falciparum [1] (read-out: IC50) and 3.98 µM in the data set with Plasmodium falciparum [1] (read-out: pIC50 (converted)). Moreover, the EC50 in the data set with HepG2 was over 250 µM. For the same molecule, the selectivity ratio in data set [2] is over 63.
The corresponding values for `Brc1ccc2[nH]cc(-c3nc4ccccc4c4cc[nH]c34)c2c1` are 12.3 µM, 12.3 µM, 93 µM and 8.
As to `O=C(O)c1ccc(-c2nc3ccccc3c3cc[nH]c23)cc1`, the IC50 in the data set on Plasmodium falciparum [1] (read-out: IC50) was found to be 12.1 µM. In the data set with HepG2, the EC50 worked out at 82 µM. The selectivity ratio in data set [2] came out at 7.
Regarding `C[C@H]1[C@H](OC(=O)CCC(=O)O)O[C@@H]2O[C@@]3(C)CC[C@H]4[C@H](C)CC[C@@H]1[C@@]24OO3` [ARTESUNATE], the Survival in the data set on Plasmodium falciparum [3] worked out at 14%; with Plasmodium falciparum [4] it was 5%.
Take `Cc1nc2ccccc2c2cc[nH]c12` [MARINOQUINOLINE A]: the IC50 in the data set on Plasmodium falciparum [1] (read-out: IC50) is over 10 µM.
`COc1ccc2c(c1)nc(Cc1ccccc1)c1[nH]ccc12`: the IC50 in the data set with Plasmodium falciparum [1] (read-out: IC50) was 14.3 µM. For the same molecule, in the data set on HepG2, the EC50 was found to be 478 µM. The selectivity ratio in data set [2] worked out at 33.
Take `c1ccc(Cc2nc3ccccc3c3cc[nH]c23)cc1` [MARINOQUINOLINE C]: the IC50 in the data set on Plasmodium falciparum [1] (read-out: IC50) is over 10 µM.
For `O=[N+]([O-])c1ccc(-c2nc3ccccc3c3cc[nH]c23)cc1`, the IC50 in the data set on Plasmodium falciparum [1] (read-out: IC50) is over 10 µM.
As to `COc1ccc2c(c1)nc(-c1ccccc1)c1[nH]cc(Br)c12`, the IC50 in the data set with Plasmodium falciparum [1] (read-out: IC50) is 2.1 µM. The EC50 with HepG2 is 111 µM. In addition, the selectivity ratio in data set [2] worked out at 53.
The corresponding values for `COc1ccc2c(c1)nc(-c1ccccc1)c1[nH]ccc12` are 2.4 µM, 60 µM and 25.
For `Brc1ccc2c(c1)nc(-c1c[nH]c3ccccc13)c1[nH]ccc12`, the IC50 in the data set on Plasmodium falciparum [1] (read-out: IC50) stood at 7.9 µM. In addition, the EC50 with HepG2 is over 250 µM. Moreover, in data set [2], the selectivity ratio was over 32.
Take `COC(=O)c1ccc(-c2nc3cc(OC)ccc3c3cc[nH]c23)cc1`: the IC50 in the data set on Plasmodium falciparum [1] (read-out: IC50) was found to be 1.3 µM. Also, in the data set with HepG2, the EC50 was over 250 µM. In addition, in data set [2], the selectivity ratio is over 192.
Take `c1ccc2c(c1)nc(-c1c[nH]c3ccccc13)c1[nH]ccc12` [MARINOQUINOLINE E]: the IC50 with Plasmodium falciparum [1] (read-out: IC50) is 10.4 µM. Besides, the EC50 in the data set on HepG2 was over 750 µM. In addition, the selectivity ratio in data set [2] is over 72.
In the same order, the values of `COc1cc(OC)cc(-c2nc3ccccc3c3cc[nH]c23)c1` are 4.9 µM, over 250 µM and over 51.
With `CC(C)Cc1nc2ccccc2c2cc[nH]c12`, the IC50 in the data set on Plasmodium falciparum [1] (read-out: IC50) came to 4.1 µM. In addition, in the data set with HepG2, the EC50 was over 250 µM. In data set [2], the selectivity ratio is over 61.
In the same order, the values of `COc1ccc2c(c1)nc(-c1ccc(N(C)C)cc1)c1[nH]ccc12` are 0.4 µM, 20 µM and 50.
In the case of `COc1cc(OC)cc(-c2nc3cc(OC)ccc3c3cc[nH]c23)c1`, the IC50 in the data set with Plasmodium falciparum [1] (read-out: IC50) and in the data set with Plasmodium falciparum [1] (read-out: pIC50 (converted)) was 1 µM throughout. Besides, the EC50 in the data set on HepG2 is over 250 µM. For the same molecule, the selectivity ratio in data set [2] is over 250.
Consider `COc1ccc(-c2nc3ccccc3c3cc[nH]c23)cc1`, for which, in the data set on Plasmodium falciparum [1] (read-out: IC50), the IC50 is 6.7 µM. Also, the EC50 with HepG2 is over 250 µM. Also, in data set [2], the selectivity ratio was over 37.
For `COc1ccc2c(c1)nc(-c1c[nH]c3ccccc13)c1[nH]ccc12`, the IC50 was 0.061 µM with Plasmodium falciparum [1] (read-out: IC50) and 0.0617 µM in the data set with Plasmodium falciparum [1] (read-out: pIC50 (converted)). For the same molecule, the EC50 with HepG2 stood at 20 µM. Also, the selectivity ratio in data set [2] was 328.
As for `COc1ccc2c(c1)nc(C)c1[nH]ccc12`, the IC50 in the data set with Plasmodium falciparum [1] (read-out: IC50) amounted to 10.5 µM. Also, in the data set with HepG2, the EC50 was over 750 µM. In addition, the selectivity ratio in data set [2] is over 71.
The corresponding values for `CN(C)c1ccc(-c2nc3ccccc3c3cc[nH]c23)cc1` are 5.8 µM, over 600 µM and over 104.
Turning to `CCc1nc(N)nc(N)c1-c1ccc(Cl)cc1` [PYRIMETHAMINE], the Survival in the data set with Plasmodium falciparum [3] is 55%; with Plasmodium falciparum [4], 11%.
With `COc1ccc2c(c1)nc(C)c1[nH]cc(Br)c12`, the IC50 in the data set on Plasmodium falciparum [1] (read-out: IC50) stood at 5.4 µM. Further, the EC50 in the data set on HepG2 was over 250 µM. In addition, the selectivity ratio in data set [2] is over 46.
